The values below come from ChEMBL document CHEMBL1132437, “Synthesis and antimicrobial activity of 4H-4-oxoquinolizine derivatives: consequences of structural modification at the C-8 position” (1999).

Experiment [1] deals with Pseudomonas aeruginosa. As to the kind of experiment: In vitro antibacterial activity against gram negative P. aeruginosa DPHP 5263. Format: functional. The note with it: Pseudomonas aeruginosa, DPHP 5263; read-out: MIC. The method in brief: (§1)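 Agar dilution MIC determination following the National Committee for Clinical Laboratory Standards recommendations.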
Experiment [2] concerns Staphylococcus aureus. Nature of the experiment: In vivo efficacy against Staphylococcus aureus NCTC 10649M in mouse. In kind it is functional. The method in brief:
(§2)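 Mouse protection model: mice infected intravenously with 100-fold LD50 of the organism. Compound given by subcutaneous injection or oral gavage at 1 and 5 h after infection, over a dose range. Deaths tracked for 7 days post-inoculation. ED50 is the dose giving 50% survival of treated mice over the trial.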

The subject of experiment [3] is Staphylococcus aureus. As to the kind of experiment: In vitro antibacterial activity against gram-positive Staphylococcus aureus NCTC 10649M. In kind it is functional. The note with it: Staphylococcus aureus, NCTC 10649; read-out: MIC. The method in brief: as §1
In experiment [4] the test system is Escherichia coli. As to the kind of experiment: In vitro antibacterial activity against gram negative Escherichia coli KNK 437. In kind it is functional. The note with it: Escherichia coli; read-out: MIC. The method in brief:
as §1

The test system of experiment [5] is Escherichia coli. As to the kind of experiment: In vivo efficacy against Escherichia coli JUHL in mouse protection test after subcutaneous administration. Format: functional. The note with it: Escherichia coli, sc; read-out: ED50. The method in brief:
as §2

For another experiment, the system named is Burkholderia cepacia. Nature of the experiment: In vitro antibacterial activity against gram negative Pseudomonas cepacia 2961. In kind it is functional. The note with it: Burkholderia cepacia; read-out: MIC. The method in brief: as §1
Experiment [6] deals with Pseudomonas aeruginosa. As to the kind of experiment: In vitro antibacterial activity against Gram-negative Pseudomonas aeruginosa 5007. In kind it is functional. The note with it: Pseudomonas aeruginosa; read-out: MIC. The method in brief:
as §1

For another experiment, the system named is Enterococcus faecium. Nature of the experiment: In vitro antibacterial activity against gram-positive Enterococcus faecium ATCC 8043. In kind it is functional. The note with it: Enterococcus faecium, ATCC 8043; read-out: MIC. The method in brief:
as §1

The test system of experiment [7] is Mus musculus. Nature of the experiment: IIn vivo efficacy against Escherichia coli JUHL in mouse protection test after administration by oral gavage. Format: functional. The method in brief:
as §2

Another experiment deals with Streptococcus pyogenes. As to the kind of experiment: In vitro antibacterial activity against gram positive Streptococcus pyogenes 930. In kind it is functional. The note with it: Streptococcus pyogenes; read-out: MIC. The method in brief: as §1
The subject of experiment [8] is Staphylococcus aureus. Nature of the experiment: In vitro antibacterial activity against gram-positive Staphylococcus aureus 1775. The note with it: Staphylococcus aureus; read-out: MIC. Format: functional. The method in brief: as §1
The subject of a further experiment is Streptococcus pneumoniae. As to the kind of experiment: In vivo efficacy against Streptococcus pneumoniae ATCC 6303 in mouse protection test after s.c. administration. In kind it is functional. The note with it: Streptococcus pneumoniae, sc; read-out: ED50. The method in brief: as §2
The test system of experiment [9] is Staphylococcus aureus. As to the kind of experiment: In vivo efficacy against Staphylococcus aureus NCTC 10649M in mouse protection test after p.o. administration. In kind it is functional. The note with it: Staphylococcus aureus, po; read-out: ED50. The method in brief:
as §2

For experiment [10], the system named is Pseudomonas aeruginosa. As to the kind of experiment: In vivo efficacy against Pseudomonas aeruginosa 5007 in mouse protection test after subcutaneous administration. In kind it is functional. The note with it: Pseudomonas aeruginosa, sc; read-out: ED50. The method in brief: as §2
The test system of experiment [11] is Escherichia coli. Nature of the experiment: In vivo efficacy against Escherichia coli JUHL in mouse protection test after p.o. administration. In kind it is functional. The note with it: Escherichia coli, po; read-out: ED50. The method in brief: as §2
Experiment [12] has as its system Mus musculus. Nature of the experiment: In vivo efficacy against Streptococcus pneumoniae ATCC 6303 in mouse protection test after administration by oral gavage. Format: functional. The method in brief: as §2
In experiment [13] the test system is Mus musculus. As to the kind of experiment: In vivo efficacy against Pseudomonas aeruginosa 5007 in mouse protection test after administration by oral gavage. Format: functional. The method in brief:
as §2

Experiment [14] relates to Mus musculus. Nature of the experiment: InIn vivo efficacy against Escherichia coli JUHL in mouse protection test after administration by oral gavage. Format: functional. The method in brief:
as §2

Experiment [15] has as its system Mus musculus. Nature of the experiment: In vivo efficacy against Staphylococcus aureus NCTC 10649M in mouse protection test.
Experiment [16] relates to Pseudomonas aeruginosa. As to the kind of experiment: (§3) In vivo efficacy against Pseudomonas aeruginosa 5007 in mouse protection test after administration by oral gavage. Format: functional. The note with it: Pseudomonas aeruginosa, po; read-out: ED50. The method in brief: as §2
Experiment [17] relates to Mus musculus. The description is as §3. In kind it is functional. The method in brief: as §2
The test system of experiment [18] is Mus musculus. Nature of the experiment: In vivo efficacy against Pseudomonas aeruginosa 5007 in mouse protection test […]. In kind it is functional. The method in brief: as §2
[19] abbreviates: Staphylococcus aureus, read-out: ED50.

In brackets after ≈: the same amount, converted by molar mass.

For `Cc1c(N2C[C@@H]3OCCN[C@@H]3C2)c(F)cn2c(=O)c(C(=O)O)cc(C3CC3)c12`, the MIC (usually the lowest concentration found to suppress growth) was 100 µg/mL (≈ 258 µM) with Pseudomonas aeruginosa [1]; 0.002 µg/mL (≈ 0.00516 µM) with Staphylococcus aureus [3]; 0.78 µg/mL (≈ 2.01 µM) in the experiment on Escherichia coli [4]; 6.2 µg/mL (≈ 16 µM) with Burkholderia cepacia; 1.56 µg/mL (≈ 4.03 µM) with Pseudomonas aeruginosa [6]; 0.1 µg/mL (≈ 0.258 µM) in the experiment with Enterococcus faecium. For the same molecule, the MIC in the experiment on Streptococcus pyogenes came to 0.1 µg/mL (≈ 0.258 µM); in the experiment on Staphylococcus aureus [8], 0.78 µg/mL (≈ 2.01 µM). Further, the 50% effective dose (ED50) – broadly, the dose that gives a 50% effect, or the effect in half of the subjects – was 4.8 mg/kg in the experiment with Staphylococcus aureus [2], 2.7 mg/kg with Staphylococcus aureus [2] (setting [19]), more than 5 mg/kg in the experiment with Escherichia coli [5] and more than 20 mg/kg in the experiment with Mus musculus [7].
Regarding `Cc1c(N2CC[C@@H](C)[C@H](N)C2)c(F)cn2c(=O)c(C(=O)O)cc(C3CC3)c12`, the ED50 worked out at 2.1 mg/kg in the experiment with Streptococcus pneumoniae; 1 mg/kg in the experiment on Staphylococcus aureus [2] (setting [19]); 4.3 mg/kg with Staphylococcus aureus [9]; 24.5 mg/kg in the experiment with Pseudomonas aeruginosa [10]; 0.6 mg/kg in the experiment with Escherichia coli [5]; 3 mg/kg with Escherichia coli [11]. Further, the values for the 50% effective dose (ED50) in the experiment with Mus musculus [12] and in the experiment on Mus musculus [13] were 1 mg/kg and more than 50 mg/kg, respectively.
In the case of `Cc1c(N2CC[C@H](C)[C@@H](N)C2)c(F)cn2c(=O)c(C(=O)O)cc(C3CC3)c12`, the ED50 in the experiment with Mus musculus [14] stood at 2.3 mg/kg; with Staphylococcus aureus [2] (setting [19]) it was 0.5 mg/kg; in the experiment with Staphylococcus aureus [9] it was 1.9 mg/kg; in the experiment on Escherichia coli [5], 1.7 mg/kg. For the same molecule, the MIC with Staphylococcus aureus [3] was found to be 0.01 µg/mL (≈ 0.0268 µM); with Escherichia coli [4] it was 0.39 µg/mL (≈ 1.04 µM); with Burkholderia cepacia, 3.1 µg/mL (≈ 8.3 µM); in the experiment on Pseudomonas aeruginosa [6], 0.39 µg/mL (≈ 1.04 µM); in the experiment with Enterococcus faecium, 0.05 µg/mL (≈ 0.134 µM); in the experiment on Streptococcus pyogenes, 0.02 µg/mL (≈ 0.0536 µM). Further, the MIC in the experiment with Staphylococcus aureus [8] worked out at 0.39 µg/mL (≈ 1.04 µM).
As to `Cc1c(N2CC[C@@H](NCCF)C2)c(F)cn2c(=O)c(C(=O)O)cc(C3CC3)c12`, the MIC in the experiment on Pseudomonas aeruginosa [1] is 25 µg/mL (≈ 63.9 µM); in the experiment on Staphylococcus aureus [3], 0.02 µg/mL (≈ 0.0511 µM); with Escherichia coli [4] it was 1.56 µg/mL (≈ 3.99 µM); with Burkholderia cepacia, 1.56 µg/mL (≈ 3.99 µM); with Pseudomonas aeruginosa [6], 1.56 µg/mL (≈ 3.99 µM); in the experiment on Enterococcus faecium, 0.1 µg/mL (≈ 0.255 µM). For the same molecule, the minimum inhibitory concentration (MIC) stood at 0.05 µg/mL (≈ 0.128 µM) in the experiment with Streptococcus pyogenes and 0.39 µg/mL (≈ 0.996 µM) with Staphylococcus aureus [8]. Besides, the ED50 was 8 mg/kg in the experiment with Streptococcus pneumoniae; 9.6 mg/kg in the experiment with Staphylococcus aureus [9]; more than 32 mg/kg in the experiment with Pseudomonas aeruginosa [10]; 4.4 mg/kg with Escherichia coli [5]; 34.1 mg/kg in the experiment on Escherichia coli [11]; 30.7 mg/kg with Mus musculus [12]. Further, the ED50 in the experiment with Mus musculus [15] is 2.1 mg/kg; in the experiment with Pseudomonas aeruginosa [16] it was more than 50 mg/kg.
For `CCCN[C@H]1CCN(c2c(F)cn3c(=O)c(C(=O)O)cc(C4CC4)c3c2C)C1`, the MIC in the experiment on Pseudomonas aeruginosa [1] is 12.5 µg/mL (≈ 32.3 µM); with Staphylococcus aureus [3], 0.1 µg/mL (≈ 0.258 µM); with Escherichia coli [4] it was 0.2 µg/mL (≈ 0.516 µM); in the experiment on Burkholderia cepacia it was 3.1 µg/mL (≈ 8 µM); with Pseudomonas aeruginosa [6], 1.56 µg/mL (≈ 4.03 µM); in the experiment with Enterococcus faecium, 0.39 µg/mL (≈ 1.01 µM). In addition, the MIC in the experiment with Streptococcus pyogenes was found to be 0.2 µg/mL (≈ 0.516 µM); in the experiment with Staphylococcus aureus [8], 1.56 µg/mL (≈ 4.03 µM). Also, the ED50 in the experiment with Staphylococcus aureus [2] (setting [19]) was 4.3 mg/kg; in the experiment on Staphylococcus aureus [9] it was 25.4 mg/kg; in the experiment on Pseudomonas aeruginosa [10], more than 8 mg/kg; with Escherichia coli [5], 1.1 mg/kg; in the experiment with Escherichia coli [11], more than 10 mg/kg; in the experiment on Mus musculus [17], more than 50 mg/kg.
With `Cc1c(N2CC[C@@H]3NCCC[C@@H]32)c(F)cn2c(=O)c(C(=O)O)cc(C3CC3)c12`, the minimal inhibitory concentration (MIC) amounted to 100 µg/mL (≈ 259 µM) with Pseudomonas aeruginosa [1]; 0.2 µg/mL (≈ 0.519 µM) with Staphylococcus aureus [3]; 0.78 µg/mL (≈ 2.02 µM) with Escherichia coli [4]; 25 µg/mL (≈ 64.9 µM) with Burkholderia cepacia; 3.1 µg/mL (≈ 8.04 µM) in the experiment with Pseudomonas aeruginosa [6]; 3.1 µg/mL (≈ 8.04 µM) in the experiment with Enterococcus faecium. For the same molecule, the MIC amounted to 1.56 µg/mL (≈ 4.05 µM) with Streptococcus pyogenes and 12.5 µg/mL (≈ 32.4 µM) with Staphylococcus aureus [8]. Also, the ED50 was 7 mg/kg in the experiment with Staphylococcus aureus [2] (setting [19]); 23.9 mg/kg in the experiment on Staphylococcus aureus [9]; more than 32 mg/kg with Pseudomonas aeruginosa [10]; more than 50 mg/kg with Mus musculus [18]; 4.4 mg/kg with Escherichia coli [5]; more than 10 mg/kg in the experiment with Mus musculus [7].
On to `Cc1c(N2CCCC(NC3CC3)C2)c(F)cn2c(=O)c(C(=O)O)cc(C3CC3)c12` (stereo unspecified), for which the MIC in the experiment with Pseudomonas aeruginosa [1] was 25 µg/mL (≈ 62.6 µM); in the experiment with Staphylococcus aureus [3], 0.01 µg/mL (≈ 0.025 µM); in the experiment with Escherichia coli [4] it was 0.2 µg/mL (≈ 0.501 µM); in the experiment with Burkholderia cepacia it was 3.1 µg/mL (≈ 7.76 µM); with Pseudomonas aeruginosa [6] it was 0.39 µg/mL (≈ 0.976 µM); in the experiment with Enterococcus faecium, 0.05 µg/mL (≈ 0.125 µM). The figures for the MIC in the experiment on Streptococcus pyogenes and in the experiment on Staphylococcus aureus [8] were 0.05 µg/mL (≈ 0.125 µM) and 1.56 µg/mL (≈ 3.91 µM), respectively. Besides, the ED50 is 1 mg/kg with Streptococcus pneumoniae; 2.1 mg/kg in the experiment with Staphylococcus aureus [9]; more than 32 mg/kg with Pseudomonas aeruginosa [10]; 2.8 mg/kg with Escherichia coli [5]; 8 mg/kg in the experiment with Escherichia coli [11]; 2.5 mg/kg with Mus musculus [12]. For the same molecule, the ED50 with Mus musculus [15] is 0.4 mg/kg; in the experiment on Pseudomonas aeruginosa [16], more than 50 mg/kg.
